Experiment [1] concerns the target T1, Tubulin beta-1 chain (Homo sapiens, UniProt Q9H4B7). As to the kind of experiment: Percent inhibition of tubulin polymerization at 0.3 uM concentration. Format: functional.
Experiment [2] relates to LOX IMVI. The experiment in a line: Inhibitory concentration against Lox melanoma cells. The format is functional, cell-based. Particulars: Homo sapiens. The gist of the method:
(§1)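 Cytotoxicity panel covered tumor lines differing in P-glycoprotein expression. Lox melanoma and KM20 have none; NCI-H1299, HCT-15 and S1 express it. Result is the average IC50 (nM) ± SEM.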

Experiment [3] in a line: Concentration required to inhibit tumor cell growth in KB-3-1 cells. The format is functional, cell-based, Homo sapiens. Particulars: Homo sapiens, KB 3-1. The gist of the method:
(§2)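 Cytotoxicity was measured in paclitaxel-sensitive KB-3-1 cells and in KB-8-5 and KB-V1 cells, which express moderate and high P-glycoprotein respectively. Result is the average IC50 (nM) ± SEM; SEM is omitted where it is below 10% of the average.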

Experiment [4] has as its system KB. As to the kind of experiment: Concentration required to inhibit tumor cell growth in KB-8-5 cells. Particulars: Homo sapiens, KB. Format: functional, cell-based, Homo sapiens. The gist of the method:
as §2

In experiment [5] the test system is NCI-H1299. As to the kind of experiment: Inhibitory concentration against NCI-H1299 cells was evaluated. Format: functional, cell-based. As to conditions: Homo sapiens. The gist of the method: as §1
The subject of experiment [6] is KB. As to the kind of experiment: Concentration required to inhibit tumor cell growth in KB-V1 cells. The format is functional, cell-based. Particulars: Homo sapiens. The gist of the method: as §2
For experiment [7], the system named is HCT-15. As to the kind of experiment: Inhibitory concentration against HCT-15 cells was evaluated. Particulars: Homo sapiens. Format: functional, cell-based. The gist of the method:
as §1

The target of experiment [8] is T1, Tubulin beta-1 chain. As to the kind of experiment: Binding affinity towards tubulin; d = weak binding.
Experiment [9] in a line: Inhibitory concentration against S1 cells was evaluated. Format: functional, cell-based. The method, boiled down:
as §1

Experiment [10] is described as follows: Inhibitory concentration against KM20 cells was evaluated. Format: functional, cell-based, Homo sapiens. The gist of the method: as §1
Experiment [11] has as its target T1, Tubulin beta-1 chain. As to the kind of experiment: Binding affinity towards tubulin.
In experiment [12] the test system is Mus musculus. The experiment in a line: Minimum effective dose was evaluated in lox melanoma human tumor graft model in athymic mice when administered intravenously. As to conditions: iv, read-out: MED.
Experiment [13] has as its system Mus musculus. The experiment in a line: Minimum tolerated dose was evaluated in lox melanoma human tumor graft model in athymic mice when administered intravenously.
The target of experiment [14] is T1, Tubulin beta-1 chain. As to the kind of experiment: Binding affinity towards tubulin; e = no evidence for binding.
The test system of experiment [15] is KB 3-1. The experiment in a line: Inhibitory concentration against KB-3-1 cells was evaluated. Format: functional, cell-based. Particulars: Homo sapiens. The method, boiled down:
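Cytotoxicity was measured in paclitaxel-sensitive KB-3-1 human carcinoma cells. The value is the average IC50 in nM ± SEM; where no SEM is given, it is under 10% of the average.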

Structures are written as SMILES.

T1 sequence (Q9H4B7 whole entry): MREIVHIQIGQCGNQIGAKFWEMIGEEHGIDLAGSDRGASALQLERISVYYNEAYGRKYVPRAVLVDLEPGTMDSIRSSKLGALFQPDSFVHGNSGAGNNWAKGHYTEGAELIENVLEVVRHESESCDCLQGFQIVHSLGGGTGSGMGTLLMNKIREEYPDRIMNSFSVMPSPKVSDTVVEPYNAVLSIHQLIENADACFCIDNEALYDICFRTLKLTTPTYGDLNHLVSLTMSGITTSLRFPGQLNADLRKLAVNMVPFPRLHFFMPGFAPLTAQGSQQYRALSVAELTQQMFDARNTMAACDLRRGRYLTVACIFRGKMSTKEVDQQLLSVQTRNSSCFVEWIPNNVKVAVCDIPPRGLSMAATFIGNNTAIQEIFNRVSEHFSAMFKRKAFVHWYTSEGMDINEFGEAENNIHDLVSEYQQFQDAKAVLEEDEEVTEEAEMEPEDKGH

`CN[C@@H](C(=O)N[C@H](C(=O)N(C)[C@H](/C=C(\C)C(=O)O)C(C)C)C(C)(C)C)C(C)(C)c1ccccc1` (single isomer, unassigned) showed an inhibition in experiment [1] of 91%. In addition, the 50% inhibitory concentration (IC50) in experiment [2] came to 0.037 µM; in [3], 0.028 µM; in experiment [4] it was 0.039 µM; in experiment [5], 0.079 µM; in experiment [6], 0.879 µM; in experiment [7] it was 0.058 µM. The Kd entry in experiment [8] is given as “Weak binding”.

`CN[C@H](C(=O)N[C@H](C(=O)N(C)[C@H](/C=C(\C)C(=O)O)C(C)C)C(C)(C)C)C(C)(C)c1ccccc1` [TALTOBULIN] displayed an inhibition in experiment [1] of 88%. Moreover, the IC50 in experiment [9] was determined as 0.0037 µM; in experiment [2], 0.0014 µM; in experiment [5], 0.0068 µM; in [10], 0.0018 µM; in experiment [6], 0.0774 µM; in experiment [7], 0.0042 µM. In [11], this molecule gave a Kd of 0.26 µM. For the same molecule, the minimal effective dose in experiment [12] came out at 0.2 mg/kg. For the same molecule, in experiment [13], the MTD worked out at 1.6 mg/kg.

Molecule `C/C(=C\[C@H](C(C)C)N(C)C(=O)[C@@H](NC(=O)[C@@H](C)C(C)(C)c1ccccc1)C(C)(C)C)C(=O)O` returned an inhibition in [1] of 94%. The half-maximal inhibitory concentration (IC50) in [2] is 1.38 µM; in [3], 0.561 µM; in experiment [4], 0.639 µM; in [5] it was 1.07 µM; in experiment [6] it was more than 3 µM; in experiment [7], 1.2 µM. Also, in experiment [14], the Kd entry was “No evidence for binding”.

The molecule `CN[C@H](C(=O)N[C@H](C(=O)N(C)[C@H](/C=C(\C)C(=O)O)C(C)C)C(C)(C)C)C(C)(C)c1ccc(OC)cc1` gave an inhibition in experiment [1] of 91%. In addition, the IC50 in [9] stood at 0.0073 µM; in [2], 0.0011 µM; in [3] it was 0.0014 µM; in [4], 0.0041 µM; in [5], 0.01 µM; in experiment [6], 0.143 µM. In addition, the IC50 in experiment [7] amounted to 0.0069 µM. The same molecule yielded a Kd in experiment [11] of 0.7 µM. The minimal effective dose in experiment [12] is 0.1 mg/kg. Besides, the maximal tolerated dose (MTD) in [13] is 1.6 mg/kg.

In the case of `CC(=O)O[C@H]1C(=O)[C@@]2(C)[C@H]([C@H](OC(=O)c3ccccc3)[C@]3(O)C[C@H](OC(=O)[C@H](O)[C@@H](NC(=O)c4ccccc4)c4ccccc4)C(C)=C1C3(C)C)[C@]1(OC(C)=O)CO[C@@H]1C[C@@H]2O` [PACLITAXEL], the IC50 stood at 0.092 µM in experiment [9]; 0.0173 µM in experiment [2]; 0.0377 µM in [5]; 0.0089 µM in experiment [10]; 0.438 µM in experiment [7]; 0.0039 µM in experiment [15].

Values taken from ChEMBL document CHEMBL1138753, “Synthesis and biological activity of analogues of the antimicrotubule agent N,beta,beta-trimethyl-L-phenylalanyl-N(1)-[(1S,2E)-3-carboxy-1-isopropylbut-2-enyl]- N(1),3-dimethyl-L-valinamide (HTI-286)” (J Med Chem, 2004).
